Activity calls are given as the source filed them.
Tests used:
Staphylococcus aureus [1] = assay: Antimicrobial activity against methicillin-resistant Staphylococcus aureus HAR24 assessed as concentration required for minimum inhibition of BRP-resistant subpopulation growth; format: functional
Procedure, shortened: (§1)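 Etest (manufacturer's method) and population analysis: overnight cultures serially diluted and plated on TSA with increasing oxacillin or BPR, CFU counted after 48 h at 37°C. Colonies from subpopulations growing at high oxacillin or BPR were picked, restreaked on antibiotic-free TSA for three passages, then retested by population analysis.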

Staphylococcus aureus [2] = assay: Antimicrobial activity against methicillin-resistant Staphylococcus aureus COL assessed as concentration required for minimum inhibition of BRP-resistant subpopulation growth; format: functional; procedure, shortened: as §1
Staphylococcus aureus [3] = assay: Antimicrobial activity against methicillin-resistant Staphylococcus aureus HPV107 assessed as concentration required for minimum inhibition of BRP-resistant subpopulation growth by Etest; format: functional; procedure, shortened: as §1
Staphylococcus aureus [4] = assay: Antimicrobial activity against vancomycin-intermediate Staphylococcus aureus JH9 obtained from bacteremic patient by Etest; format: functional
Procedure, shortened: (§2)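 Etest and population analysis: overnight cultures plated on TSA with increasing vancomycin, oxacillin or BPR, CFU counted after 48 h at 37°C. For VRSA strains, vancomycin plates also run with constant 1 µg/ml BPR. Vancomycin Etest read after overnight 37°C incubation on TSA with or without 1 µg/ml BPR.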

Staphylococcus aureus [5] = assay: Antimicrobial activity against methicillin-resistant Staphylococcus aureus HU25 assessed as concentration required for minimum inhibition of BRP-resistant subpopulation growth; format: functional; procedure, shortened: as §1
Staphylococcus aureus [6] = assay: Antimicrobial activity against methicillin-resistant Staphylococcus aureus USA300 by Etest; format: functional; procedure, shortened: as §1
Staphylococcus aureus [7] = assay: Antimicrobial activity against methicillin-resistant Staphylococcus aureus HDE288 by Etest; format: functional; procedure, shortened: as §1
Staphylococcus aureus [8] = assay: Antimicrobial activity against methicillin-resistant Staphylococcus aureus HPV107 assessed as concentration required for minimum inhibition of oxacillin-resistant subpopulation growth by Etest; format: functional; procedure, shortened: as §1
Staphylococcus aureus [9] = assay: Antimicrobial activity against oxacillin-resistant Staphylococcus aureus COLVA harboring Tn1546 transposon by Etest; format: functional; procedure, shortened: as §2
[10] = target: T1, Penicillin-binding protein 4 (Staphylococcus aureus (strain COL)) (UniProt A0A0H2WY27); assay: Displacement of benzyl-[14C]penicillin from Staphylococcus aureus PBP4 by in vitro competitive assay; details: Staphylococcus aureus subsp. aureus COL
T1 sequence (whole entry): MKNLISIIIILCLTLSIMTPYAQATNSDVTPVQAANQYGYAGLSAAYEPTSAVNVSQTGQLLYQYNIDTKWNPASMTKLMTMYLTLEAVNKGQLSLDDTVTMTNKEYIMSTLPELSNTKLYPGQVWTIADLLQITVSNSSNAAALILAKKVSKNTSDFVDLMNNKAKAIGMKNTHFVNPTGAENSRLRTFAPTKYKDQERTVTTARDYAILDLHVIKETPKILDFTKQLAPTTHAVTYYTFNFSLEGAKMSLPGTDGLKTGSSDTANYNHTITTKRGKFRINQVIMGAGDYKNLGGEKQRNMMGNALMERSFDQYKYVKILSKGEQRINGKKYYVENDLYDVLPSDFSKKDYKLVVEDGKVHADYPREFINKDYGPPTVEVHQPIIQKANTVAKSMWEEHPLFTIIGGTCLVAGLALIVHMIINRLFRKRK
Procedure, shortened: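 Membranes came from late-exponential cells of RU130, a PBP 2 insertional mutant of COL. Samples of 150 µg protein were preincubated with increasing drug concentrations for 10 min at 30°C, then labeled with benzyl[14C]penicillin at 20 µg/ml for 10 min at 37°C. The reaction was stopped with excess unlabeled benzylpenicillin in SDS. Read-out was SDS-PAGE with phosphor-screen exposure for 2 weeks.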

Staphylococcus aureus [11] = assay: Antimicrobial activity against methicillin-resistant Staphylococcus aureus BK2464 by Etest; format: functional; procedure, shortened: as §1
Staphylococcus aureus [12] = assay: Antimicrobial activity against methicillin-resistant Staphylococcus aureus BK2464 assessed as concentration required for minimum inhibition of oxacillin-resistant subpopulation growth by Etest; format: functional; procedure, shortened: as §1
Staphylococcus aureus [13] = assay: Antimicrobial activity against methicillin-resistant Staphylococcus aureus USA300 assessed as concentration required for bacterial subpopulation growth; format: functional; procedure, shortened: as §1
Staphylococcus aureus [14] = assay: Antimicrobial activity against methicillin-resistant Staphylococcus aureus BK2529 by Etest; format: functional; procedure, shortened: as §1
Staphylococcus aureus [15] = assay: Effect on cell wall composition of Staphylococcus aureus COL at 0.4 ug/ml after 100 mins by HPLC method; format: functional, organism-based
Procedure, shortened: (§3)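 Strain COL was grown in 1-liter cultures at 37°C to OD620 0.4, with or without drug at 0.4 µg/ml in the medium. Peptidoglycan was then purified and analysed by HPLC elution profile.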

Staphylococcus aureus [16] = assay: Effect on cell wall composition of Staphylococcus aureus COL at 0.4 ug/ml by HPLC method; format: functional, organism-based; procedure, shortened: as §3

Nc1nc(/C(=N/O)C(=O)N[C@@H]2C(=O)N3C(C(=O)O)=C(/C=C4\CCN([C@@H]5CCNC5)C4=O)CS[C@H]23)ns1 [CEFTOBIPROLE]
1.5 µg/mL: MIC (Staphylococcus aureus [6]) | MIC (Staphylococcus aureus [9]) | MIC (Staphylococcus aureus [11]) | Activity (Staphylococcus aureus [12]) | Activity (Staphylococcus aureus [13]) | MIC (Staphylococcus aureus [14])
0.8 µg/mL: Activity (Staphylococcus aureus [3]) | MIC (Staphylococcus aureus [4]) | MIC (Staphylococcus aureus [7]) | Activity (Staphylococcus aureus [8])
inactive: Activity (Staphylococcus aureus [15])
active: Activity [10] | Activity (Staphylococcus aureus [16])
3 µg/mL: Activity (Staphylococcus aureus [1]) | Activity (Staphylococcus aureus [2]) | Activity (Staphylococcus aureus [5])
